Common to all, as to format: functional
Assay [1] concerns Streptococcus pneumoniae. In words: Antimicrobial activity against telithromycin-resistant Streptococcus pneumoniae isolate P1501016 by agar dilution method. An outline of the steps: (§1)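 Agar dilution MICs per CLSI agar plate preparation, plates containing 5% horse blood, incubated in ambient air 20-24 h; MICs interpreted with CLSI broth microdilution breakpoints (telithromycin ≤1 µg/ml S, 2 I, ≥4 R). Reference strain S. pneumoniae ATCC49619. Induction testing run without and with erythromycin (0.25 µg/ml).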
A general note: Agar dilution tests growth on a series of plates holding different concentrations.

Assay [2] concerns Streptococcus pneumoniae. Nature of the assay: Antimicrobial activity against wild-type Streptococcus pneumoniae PC13 by agar dilution method. In outline:
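Agar dilution MICs on plates prepared per CLSI guidance and containing 5% horse blood. Plates incubated in ambient air for 20-24 h. Interpretation used CLSI broth microdilution breakpoints, with S. pneumoniae ATCC49619 as reference strain.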

In assay [3] the test system is Streptococcus pneumoniae. In words: Increase in erm(B) mRNA expression in Streptococcus pneumoniae […] transformant harboring 136-bp deletion in erm(B) gene at 0.25 ug/ml by qRT-PCR relative to baseline. In outline: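 Strains grown in TSB at 37°C, 5% CO2 to OD600 0.2, untreated or with erythromycin (0.25 µg/ml), three cultures per condition. Cells stabilised in RNAProtect before RNA extraction. erm(B) mRNA quantified relative to the untreated culture. Means compared by paired t test at the 95% level.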

The subject of assay [4] is Streptococcus pneumoniae. Nature of the assay: Increase in erm(B) mRNA expression in wild type Streptococcus pneumoniae PC13 at 0.25 ug/ml by qRT-PCR relative to baseline. In outline: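 Cultures grown in triplicate in Tryptone Soya Broth at 37°C, 5% CO2 to OD600 0.2, without antibiotic or with erythromycin 0.25 µg/ml. Cells stabilised in RNAProtect, then RNA extracted for relative quantification of erm(B) mRNA against untreated cells.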

Assay [5] concerns Streptococcus pneumoniae. Nature of the assay: Increase in dimethylation at position A2058 of 23S rRNA of Streptococcus pneumoniae PC13 transformant harboring 136-bp deletion in erm(B) gene at 0.25 ug/ml by phosphorimager scanning relative to baseline. An outline of the steps:
(§2)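 Cells grown in TSB at 37°C, 5% CO2 to OD600 0.2, untreated or with telithromycin (0.008 µg/ml) or erythromycin (0.25 µg/ml), three cultures per condition. Total RNA extracted. Primer extension across G2061-U2079 of 23S rRNA on 1.5 pmol rRNA with reverse transcriptase, ddGTP mix in test samples, done in triplicate. Products run on denaturing polyacrylamide gels, quantified by phosphorimager as % A2058 dimethylation.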

The subject of assay [6] is Streptococcus pneumoniae. Nature of the assay: Increase in dimethylation at position A2058 of 23S rRNA of Streptococcus pneumoniae isolate P1501016 at 0.25 ug/ml by phosphorimager scanning relative to baseline. In outline:
(§3)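 Cells grown in Tryptone Soya Broth at 37°C, 5% CO2 to OD600 0.2, either untreated, with telithromycin 0.008 µg/ml, or with erythromycin 0.25 µg/ml. Total RNA extracted. A primer complementary to 23S rRNA G2061-U2079 was extended by reverse transcriptase on 1.5 pmol rRNA with dTTP, dCTP and ddGTP. Triplicate reactions run on denaturing gels beside a sequencing ladder and quantified by phosphorimager.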

Assay [7] deals with Streptococcus pneumoniae. In words: Increase in lag phase of growth for wild type Streptococcus pneumoniae PC13 assessed as doubling time at 1 ug/ml. In outline: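 Glycerol stocks diluted 1:100 into Tryptone Soya Broth with or without erythromycin 1 µg/ml and incubated at 37°C, 5% CO2. OD600 read every 30 min, and doubling time calculated over exponential growth.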
In assay [8] the test system is Streptococcus pneumoniae. Nature of the assay: Increase in lag phase of growth for Streptococcus pneumoniae PC13 transformant harboring 136-bp deletion in erm(B) gene assessed as doubling time at 1 ug/ml. An outline of the steps: (§4)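 Inoculated from glycerol stocks 1:100 into TSB with or without erythromycin (1 µg/ml), 37°C in 5% CO2. OD600 read every 30 min; doubling time calculated over exponential growth.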

Assay [9] relates to Streptococcus pneumoniae. Nature of the assay: Increase in lag phase of growth for telithromycin-resistant Streptococcus pneumoniae isolate P1501016 assessed as doubling time at 1 ug/ml. An outline of the steps:
as §4

Assay [10] relates to Streptococcus pneumoniae. In words: Antimicrobial activity against Streptococcus pneumoniae PC13 transformant harboring 136-bp deletion in erm(B) gene by agar dilution method. An outline of the steps:
as §1

For assay [11], the system named is Streptococcus pneumoniae. Nature of the assay: Increase in erm(B) mRNA expression in Streptococcus pneumoniae PC13 transformant harboring 136-bp deletion in erm(B) gene at 0.008 ug/ml by qRT-PCR relative to baseline. An outline of the steps: (§5)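 Cells grown in Tryptone Soya Broth at 37°C, 5% CO2 to OD600 0.2, in triplicate cultures per strain, without antibiotic or with telithromycin 0.008 µg/ml (erythromycin 0.25 µg/ml as a further condition). Cultures were then stabilised in RNAProtect Bacteria Reagent and pelleted. Total RNA was extracted and erm(B) mRNA quantified relative to untreated cultures.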
In general terms: Real-time PCR tracks product formation cycle by cycle.

In assay [12] the test system is Streptococcus pneumoniae. Nature of the assay: Increase in erm(B) mRNA expression in wild-type Streptococcus pneumoniae PC13 at 0.008 ug/ml by qRT-PCR relative to baseline. In outline:
as §5

Assay [13] has as its system Streptococcus pneumoniae. Nature of the assay: Increase in dimethylation at position A2058 of 23S rRNA of wild type Streptococcus pneumoniae PC13 at 0.008 ug/ml by phosphorimager scanning relative to baseline. An outline of the steps: as §3
In assay [14] the test system is Streptococcus pneumoniae. In words: Increase in dimethylation at position A2058 of 23S rRNA of wild type Streptococcus pneumoniae PC13 at 0.25 ug/ml by phosphorimager scanning relative to baseline. In outline:
as §3

Assay [15] has as its system Streptococcus pneumoniae. In words: Increase in dimethylation at position A2058 of 23S rRNA of Streptococcus pneumoniae PC13 transformant harboring 136-bp deletion in erm(B) gene at 0.008 ug/ml by phosphorimager scanning relative to baseline. An outline of the steps: as §2
Assay [16] concerns Streptococcus pneumoniae. Nature of the assay: Increase in dimethylation at position A2058 of 23S rRNA of Streptococcus pneumoniae isolate P1501016 at 0.008 ug/ml by phosphorimager scanning relative to baseline. An outline of the steps: as §3

Converted amounts (≈) assume the structure as drawn.

For orientation: MIC means the lowest concentration found to suppress growth. High values mean a less susceptible organism, low ones a more susceptible organism. Take `CC[C@H]1OC(=O)[C@H](C)[C@@H](O[C@H]2C[C@@](C)(OC)[C@@H](O)[C@H](C)O2)[C@H](C)[C@@H](O[C@@H]2O[C@H](C)C[C@H](N(C)C)[C@H]2O)[C@](C)(OC)C[C@@H](C)C(=O)[C@H](C)[C@@H](O)[C@]1(C)O` [CLARITHROMYCIN]: the MIC in the assay on Streptococcus pneumoniae [1] and in the assay on Streptococcus pneumoniae [2] was greater than 256 µg/mL throughout.
Take `CCC[C@@H]1C[C@@H](C(=O)N[C@@H]([C@H]2O[C@H](SC)[C@H](O)[C@@H](O)[C@H]2O)[C@H](C)Cl)N(C)C1` [CLINDAMYCIN]: the MIC with Streptococcus pneumoniae [1] and in the assay with Streptococcus pneumoniae [2] was greater than 256 µg/mL each time.
`CC[C@H]1OC(=O)[C@H](C)[C@@H](O[C@H]2C[C@@](C)(OC)[C@@H](O)[C@H](C)O2)[C@H](C)[C@@H](O[C@@H]2O[C@H](C)C[C@H](N(C)C)[C@H]2O)[C@](C)(O)C[C@@H](C)C(=O)[C@H](C)[C@@H](O)[C@]1(C)O` [ERYTHROMYCIN]: the MIC with Streptococcus pneumoniae [1] and with Streptococcus pneumoniae [2] was greater than 256 µg/mL each time. Also, the “fold change (FC)” value with Streptococcus pneumoniae [3] came to 4.98; with Streptococcus pneumoniae [4], 2.57. The Activity in the assay with Streptococcus pneumoniae [5] came to 72%; in the assay on Streptococcus pneumoniae [6] it was 68%; in the assay on Streptococcus pneumoniae [7] it was 53 min; in the assay on Streptococcus pneumoniae [8], 52.5 min; in the assay with Streptococcus pneumoniae [9], 43.3 min.
Consider `CC[C@H]1OC(=O)[C@H](C)C(=O)[C@H](C)[C@@H](O[C@@H]2O[C@H](C)C[C@H](N(C)C)[C@H]2O)[C@](C)(OC)C[C@@H](C)C(=O)[C@H](C)[C@H]2N(CCCCn3cnc(-c4cccnc4)c3)C(=O)O[C@]12C` [TELITHROMYCIN], for which the results for the MIC against Streptococcus pneumoniae [1], in the assay with Streptococcus pneumoniae [2] and with Streptococcus pneumoniae [10] were 8 µg/mL (≈ 9.85 µM), 0.06 µg/mL (≈ 0.0739 µM) and 16 µg/mL (≈ 19.7 µM), respectively. Besides, the “fold change (FC)” value in the assay with Streptococcus pneumoniae [11] worked out at 1.31; with Streptococcus pneumoniae [12], 0.66. In addition, the Activity in the assay on Streptococcus pneumoniae [13] worked out at 29%; in the assay on Streptococcus pneumoniae [14], 46%; with Streptococcus pneumoniae [15], 64%; in the assay on Streptococcus pneumoniae [16], 66%.
Turning to `CN(C)[C@@H]1C(O)=C(C(N)=O)C(=O)[C@@]2(O)C(O)=C3C(=O)c4c(O)cccc4[C@@](C)(O)[C@H]3C[C@@H]12` [TETRACYCLINE], the MIC stood at 4 µg/mL (≈ 9 µM) against Streptococcus pneumoniae [1], 16 µg/mL (≈ 36 µM) against Streptococcus pneumoniae [2] and 16 µg/mL (≈ 36 µM) against Streptococcus pneumoniae [10].

For the origin of these results see ChEMBL document CHEMBL1152469, “Telithromycin resistance in Streptococcus pneumoniae is conferred by a deletion in the leader sequence of erm(B) that increases rRNA methylation” (2008).
